Converted amounts (≈) assume the structure as drawn.
Columns and labels:
Assay type in all cases: functional
Nakaseomyces glabratus [1] = assay: Antifungal activity against Candida glabrata isolate Cg11S
How it was run: (§1)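 Fluconazole susceptibility by modified CLSI (NCCLS) broth microdilution. Medium was buffered RPMI with 2% glucose added. Inoculum was 250 cells per well, incubated at 37°C for 48 h. MIC was read as the concentration giving 80% growth reduction (MIC80). Clinical oropharyngeal isolates were cultured on YPD or on minimal medium (yeast nitrogen base plus 2% glucose).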

Nakaseomyces glabratus [2] = assay: Antifungal activity against Candida glabrata isolate Cg2R with CgPDR1 F575L mutant; how it was run: as §1
Nakaseomyces glabratus [3] = assay: Antifungal activity against Candida glabrata isolate Cg3S; how it was run: as §1
Nakaseomyces glabratus [4] = assay: Antifungal activity against Candida glabrata isolate Cg1S; how it was run: as §1
Nakaseomyces glabratus [5] = assay: Antifungal activity against Candida glabrata isolate Cg13S; how it was run: as §1
Nakaseomyces glabratus [6] = assay: Antifungal activity against Candida glabrata isolate Cg4R with CgPDR1 S391L mutant; how it was run: as §1
Nakaseomyces glabratus [7] = assay: Antifungal activity against Candida glabrata isolate Cg22R with CgPDR1 L280F mutant; how it was run: as §1
Nakaseomyces glabratus [8] = assay: Antifungal activity against Candida glabrata isolate Cg14R with CgPDR1 N764I mutant; how it was run: as §1
Nakaseomyces glabratus [9] = assay: Antifungal activity against Candida glabrata isolate Cg5S; how it was run: as §1
Nakaseomyces glabratus [10] = assay: Antifungal activity against Candida glabrata isolate Cg8R with CgPDR1 W297S; how it was run: as §1
Nakaseomyces glabratus [11] = assay: Antifungal activity against Candida glabrata isolate Cg18R with CgPDR1 L344S mutant; how it was run: as §1
Nakaseomyces glabratus [12] = assay: Antifungal activity against Candida glabrata isolate Cg7S; how it was run: as §1
Nakaseomyces glabratus [13] = assay: Antifungal activity against Candida glabrata isolate Cg21S; how it was run: as §1
Nakaseomyces glabratus [14] = assay: Antifungal activity against Candida glabrata isolate Cg15S; how it was run: as §1
Nakaseomyces glabratus [15] = assay: Antifungal activity against Candida glabrata isolate Cg16R with CgPDR1 R772I mutant; how it was run: as §1
Nakaseomyces glabratus [16] = assay: Antifungal activity against Candida glabrata isolate Cg17S; how it was run: as §1
Nakaseomyces glabratus [17] = assay: Antifungal activity against Candida glabrata isolate Cg12R with CgPDR1 G348A mutant; how it was run: as §1
Nakaseomyces glabratus [18] = assay: Antifungal activity against Candida glabrata isolate Cg6R with CgPDR1 G943S mutant; how it was run: as §1

SMILES: OC(Cn1cncn1)(Cn1cncn1)c1ccc(F)cc1F [FLUCONAZOLE]
- MIC80 (Nakaseomyces glabratus [1]): 32 µg/mL (≈ 104 µM)
- MIC80 (Nakaseomyces glabratus [2]): 128 µg/mL (≈ 418 µM)
- MIC80 (Nakaseomyces glabratus [3]): 32 µg/mL (≈ 104 µM)
- MIC80 (Nakaseomyces glabratus [4]): 16 µg/mL (≈ 52.2 µM)
- MIC80 (Nakaseomyces glabratus [5]): 64 µg/mL (≈ 209 µM)
- MIC80 (Nakaseomyces glabratus [6]): 256 µg/mL (≈ 836 µM)
- MIC80 (Nakaseomyces glabratus [7]): 256 µg/mL (≈ 836 µM)
- MIC80 (Nakaseomyces glabratus [8]): 256 µg/mL (≈ 836 µM)
- MIC80 (Nakaseomyces glabratus [9]): 32 µg/mL (≈ 104 µM)
- MIC80 (Nakaseomyces glabratus [10]): 512 µg/mL (≈ 1670 µM)
- MIC80 (Nakaseomyces glabratus [11]): 256 µg/mL (≈ 836 µM)
- MIC80 (Nakaseomyces glabratus [12]): 32 µg/mL (≈ 104 µM)
- MIC80 (Nakaseomyces glabratus [13]): 32 µg/mL (≈ 104 µM)
- MIC80 (Nakaseomyces glabratus [14]): 16 µg/mL (≈ 52.2 µM)
- MIC80 (Nakaseomyces glabratus [15]): 128 µg/mL (≈ 418 µM)
- MIC80 (Nakaseomyces glabratus [16]): 32 µg/mL (≈ 104 µM)
- MIC80 (Nakaseomyces glabratus [17]): 256 µg/mL (≈ 836 µM)
- MIC80 (Nakaseomyces glabratus [18]): 256 µg/mL (≈ 836 µM)

— ChEMBL document CHEMBL1629459, “Microarray and molecular analyses of the azole resistance mechanism in Candida glabrata oropharyngeal isolates” (2010)
